Measured values of several laboratories.
Protocols differ between the studies behind these lines.
TEC: Tyrosine-protein kinase Tec (TEC, Homo sapiens, UniProt P42680)
TEC phosphorylated: Tyrosine-protein kinase Tec, phosphorylated (TEC, Homo sapiens, UniProt P42680)

| Structure (SMILES) | target | read-out | action | technique | tested at | measurement | result |
| --- | --- | --- | --- | --- | --- | --- | --- |
| O=C(Nc1cnn(-c2csc(C(=O)NC3COC3)c2)c1)Nc1ccccc1Cl | TEC | enzyme activity | inhibitor | – | 5 µM | remaining activity | 97.2% |
| CN(c1ccnc(CNc2nc(Nc3ccc4c(c3)CC(=O)N4)ncc2C(F)(F)F)n1)S(C)(=O)=O | TEC | cell-free assay | – | competition with immobilised ligand | 1 µM | remaining binding | 100% |
| CC/C(=N\NC(=O)NCc1cccc(O)c1)c1ccc(O)c(C)c1O | TEC | enzyme activity | inhibitor | – | 0.1 µM | inhibition | 0.2% |
| Cc1cc(NC(=O)c2cccc3cc(-c4cccc5[nH]nc(N)c45)ccc23)ccc1F | TEC phosphorylated | enzyme activity | inhibitor | – | 0.1 µM | activity vs control | 90% |
| CN([C@@H]1CCc2c(CC(=O)O)c3ccccc3n2C1)S(=O)(=O)c1ccc(F)cc1 | TEC | cell-free assay | – | competition with immobilised ligand | 1 µM | remaining binding | 100% |
| c1nc2c(Nc3ccc4c(c3)OCCO4)nc(Nc3ccc4c(c3)OCCO4)nc2[nH]1 | TEC | enzyme activity | inhibitor | – | 10 µM | activity vs control | 2.5% |
| O=C(O)[C@@H]1[C@@H](Cn2nnc3ccccc3c2=O)CC[C@H]1C(=O)c1ccc(OCCC2CCOCC2)cc1 | TEC | binding | – | competition with immobilised ligand | 1 µM | remaining binding | 95% |
| CCCOc1ccc(OC)c(F)c1C(=O)c1ccc(C(=O)N[C@@H]2CNC[C@H]2NC(=O)c2ccc3[nH]ncc3c2)cc1 | TEC phosphorylated | enzyme activity | inhibitor | – | 10 µM | remaining activity | 50% |
| Oc1cccc(-c2nc(N3CCOCC3)c3oc4ncccc4c3n2)c1 | TEC | cell-free assay | – | – | 0.5 µM | remaining signal | 113% |
| CN1CC(Oc2cnc(C#N)cc2-c2ccn3nc(NC(=O)C4CC4)cc3c2)C1 | TEC phosphorylated | enzyme activity | inhibitor | – | 1 µM | inhibition | 25% |
| CC(C)(C)c1nc2c(s1)c1nc(N)ncc1c1ccc(NS(=O)(=O)c3c(F)cccc3F)c(F)c12 | TEC | enzyme activity | inhibitor | radiometric | 1 µM | remaining activity | 87% |
| C[C@@H]1CN(c2cc(-c3nn(C)c4ccc(OC5(C)CC5)cc34)ncn2)C[C@H](C)O1 | TEC | cell-free assay | – | competition with immobilised ligand | 1 µM | remaining binding | 100% |
| CCOc1cc(-c2nncn2C)ccc1Nc1ncc2cc(C)nc(NCC(C)(C)C)c2n1 | TEC | cell-free assay | – | TR-FRET | 1 µM | inhibition | ≤ 15% |
| NS(=O)(=O)c1cc(NC(=O)C2(c3ccccc3Cl)CC2)ccc1Oc1cccc(Cl)c1 | TEC | binding | – | competition with immobilised ligand | 1 µM | remaining binding | 81% |
| Cc1ccc(C(=O)NCc2ccsc2)cc1C#Cc1cn(C(C)C)c2ncnc(N)c12 | TEC phosphorylated | enzyme activity | inhibitor | – | 1 µM | activity vs control | 107% |
| CNC(=O)c1cc(Oc2ccc(NC(=O)Nc3ccc(Cl)c(C(F)(F)F)c3)cc2)ccn1 | TEC | cell-free assay | – | – | 0.5 µM | remaining signal | 101% |
| O=C(O)c1cc(-c2ccc(C3CCNCC3)cc2)c2ccc(-c3ccc(C(F)(F)F)cc3)cc2c1 | TEC | cell-free assay | – | competition with immobilised ligand | 1 µM | remaining binding | 100% |
| CC(C)[C@H](NC(=O)c1cc(-c2cnn3cc(-c4ccc(OCCN5CCCCC5)cc4)cnc23)cs1)C(F)(F)F | TEC | enzyme activity | inhibitor | radiometric | 15 nM | inhibition | 0% |
| O=C1Nc2ccc(Cl)cc2C1=Cc1cc(Cl)c(O)c(Cl)c1 | TEC | cell-free assay | – | – | 0.5 µM | remaining signal | 109% |
| CCN(CC)c1ccc(C2=NNC(=O)CC2C)cc1[N+](=O)[O-] (centres unmarked) | TEC phosphorylated | enzyme activity | inhibitor | – | 10 µM | remaining activity | 64% |
